# From ChEMBL document CHEMBL3425486, “Lathyrol diterpenes as modulators of P-glycoprotein dependent multidrug resistance: structure-activity relationship studies on Euphorbia factor L3 derivatives” (J Med Chem, 2015)
# Experiments:
# MCF7 = experiment: Cytotoxicity against human MCF7 cells assessed as reduction in cell viability after 48 hrs by SRB colorimetric assay; format: functional, cell-based; conditions: MCF7, 48 h
# Outline: (§1)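 MCF-7 from ATCC and its stepwise ADR-selected resistant subline, grown in RPMI-1640 with 10% FBS and penicillin/streptomycin at 37 °C, 5% CO2. 1 × 10^4 cells/well exposed to graded compound concentrations for 48 h. Cells fixed with 10% TCA, stained with 0.4% SRB in 1% acetic acid, dye extracted with 10 mM Tris base, OD read at 490 nm. Taxol positive control.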
# [1] = Cytotoxicity against human MCF7/ADR cells assessed as reduction in cell viability after 48 hrs by SRB colorimetric assay; format: functional, cell-based; conditions: NCI/ADR-RES; outline: as §1
# [2] = molecular target: ATP-dependent translocase ABCB1 (Homo sapiens, UniProt P08183); experiment: Inhibition of P-gp in human MCF7/ADR cells assessed as reversal of multidrug resistance by measuring relative enhancement intensity for adriamycin-induced cytotoxicity at 10 uM after 48 hrs by SRB colorimetric assay; format: cell-based; parameters: scale not given: the % may be the effect or the level left; conditions: nci/adr-res
# ATP-dependent translocase ABCB1, sequence (P08183 whole entry): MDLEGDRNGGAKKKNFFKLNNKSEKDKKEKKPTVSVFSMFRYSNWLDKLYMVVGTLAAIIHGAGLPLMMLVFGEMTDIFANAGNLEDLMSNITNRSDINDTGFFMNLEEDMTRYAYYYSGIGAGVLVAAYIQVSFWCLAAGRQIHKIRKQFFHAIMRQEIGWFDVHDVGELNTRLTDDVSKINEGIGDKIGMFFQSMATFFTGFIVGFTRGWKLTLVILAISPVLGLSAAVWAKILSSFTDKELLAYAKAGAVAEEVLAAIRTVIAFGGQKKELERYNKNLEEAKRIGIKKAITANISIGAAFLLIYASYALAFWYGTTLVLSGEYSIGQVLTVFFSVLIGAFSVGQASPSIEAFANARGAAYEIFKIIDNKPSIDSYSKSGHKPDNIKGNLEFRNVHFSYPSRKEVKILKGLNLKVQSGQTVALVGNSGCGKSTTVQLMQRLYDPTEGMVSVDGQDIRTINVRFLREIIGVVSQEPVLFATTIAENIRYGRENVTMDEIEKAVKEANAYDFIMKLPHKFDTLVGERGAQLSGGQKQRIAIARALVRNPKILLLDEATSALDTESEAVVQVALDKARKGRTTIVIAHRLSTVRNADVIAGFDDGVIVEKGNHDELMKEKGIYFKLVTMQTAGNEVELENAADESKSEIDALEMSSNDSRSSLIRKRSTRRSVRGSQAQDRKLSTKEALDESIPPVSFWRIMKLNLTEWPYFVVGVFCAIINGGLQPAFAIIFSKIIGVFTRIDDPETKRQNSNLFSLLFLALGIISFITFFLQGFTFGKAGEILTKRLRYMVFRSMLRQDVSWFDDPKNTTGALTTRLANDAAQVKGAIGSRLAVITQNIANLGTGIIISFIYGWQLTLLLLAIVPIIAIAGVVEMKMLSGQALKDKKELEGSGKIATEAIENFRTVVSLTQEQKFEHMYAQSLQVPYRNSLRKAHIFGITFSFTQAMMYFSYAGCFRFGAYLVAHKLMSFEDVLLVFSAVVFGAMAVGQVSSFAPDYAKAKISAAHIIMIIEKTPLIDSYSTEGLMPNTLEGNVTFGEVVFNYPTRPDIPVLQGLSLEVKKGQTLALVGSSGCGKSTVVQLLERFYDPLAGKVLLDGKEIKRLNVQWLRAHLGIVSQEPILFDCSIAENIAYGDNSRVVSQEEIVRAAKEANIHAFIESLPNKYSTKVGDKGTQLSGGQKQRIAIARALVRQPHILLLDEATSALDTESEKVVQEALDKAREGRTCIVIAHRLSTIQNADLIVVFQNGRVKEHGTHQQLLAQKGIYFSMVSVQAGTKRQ
# NCI/ADR-RES = experiment: Inhibition of P-gp in human MCF7/ADR cells assessed as reversal of multidrug resistance at 10 uM by measuring ratio of EC50(adriamycin)/EC50(adriamycin + compound) after 48 hrs by SRB colorimetric assay; format: cell-based
# [3] = Inhibition of P-gp in human MCF7/ADR cells assessed as reversal of multidrug resistance at 10 uM by measuring EC50 for adriamycin-induced cytotoxicity after 48 hrs by SRB colorimetric assay; conditions: nci/adr-res
Structure (SMILES),IC50 (MCF7),IC50 [1],Activity [2],Ratio EC50 (NCI/ADR-RES),EC50 [3]
C=C1CC[C@H]2[C@@H](/C=C(\C)C(=O)[C@@]3(O)C[C@H](C)[C@H](OC(=O)CCC)[C@@H]3[C@H]1OC(=O)CCC)C2(C)C,18.5 µM,50.9 µM,4%,2.4,14.49 µM
C=C1CC[C@H]2[C@@H](/C=C(\C)C(=O)[C@@]3(O)C[C@H](C)[C@H](OC(=O)CCc4ccccc4)[C@@H]3[C@H]1OC(=O)CCc1ccccc1)C2(C)C,28.7 µM,> 100 µM,6%,1.3,–
C=C1CC[C@H]2[C@@H](/C=C(\C)C(=O)[C@@]3(O)C[C@H](C)[C@H](OC(=O)Cc4ccccc4)[C@@H]3[C@H]1OC(=O)Cc1ccccc1)C2(C)C,8.93 µM,36.3 µM,9.5%,2.6,–
C=C1CC[C@H]2[C@@H]([C@@H]3O[C@]4(C[C@H](C)[C@H](OC(=O)Cc5ccccc5)[C@@H]4[C@H]1OC(=O)Cc1ccccc1)C(=O)[C@H]3C)C2(C)C,28.5 µM,> 100 µM,11.6%,2.1,–
C=C1CC[C@H]2[C@@H](/C=C(\C)C(=O)[C@@]3(O)C[C@H](C)[C@H](OC(=O)Cc4cccc5ccccc45)[C@@H]3[C@H]1OC(=O)Cc1cccc3ccccc13)C2(C)C,13.4 µM,> 100 µM,10.1%,1.4,–
C=C1CC[C@H]2[C@@H]([C@@H]3O[C@]4(C[C@H](C)[C@H](OC(=O)CCCCC)[C@@H]4[C@H]1OC(=O)CCCCC)C(=O)[C@H]3C)C2(C)C,48.1 µM,> 100 µM,6.8%,7,–
C=C1CC[C@H]2[C@@H](/C=C(\C)C(=O)[C@@]3(O)C[C@H](C)[C@H](OC(=O)CCCCC)[C@@H]3[C@H]1OC(=O)CCCCC)C2(C)C,47.1 µM,> 100 µM,5.8%,1.9,18.51 µM
C=C1CC[C@H]2[C@@H](/C=C(\C)C(=O)[C@@]3(O)C[C@H](C)[C@H](OC(=O)c4ccccc4)[C@@H]3[C@H]1OC(=O)Cc1cccc3ccccc13)C2(C)C,4.16 µM,> 100 µM,11.1%,4,–
C=C1CCC(=C(C)C)[C@H]2C[C@@H](C)C(=O)[C@@]3(C[C@H](C)[C@H](OC(C)=O)[C@@H]3[C@H]1OC(C)=O)O2,45.8 µM,65.2 µM,2.4%,1.9,–
C=C1CC[C@H]2[C@@H](/C=C(\C)C(=O)[C@@]3(O)C[C@H](C)[C@H](O)[C@@H]3[C@H]1OC(=O)c1cccnc1)C2(C)C,17.3 µM,19.3 µM,10.3%,2.3,–
C=C1CC[C@H]2[C@@H](/C=C(\C)C(=O)[C@@]3(O)C[C@H](C)[C@H](O)[C@@H]3[C@H]1OC(=O)CC(C)C)C2(C)C,14.8 µM,60.8 µM,4.7%,4.1,–
C=C1CC[C@H]2[C@@H]([C@@H]3O[C@]4(C[C@H](C)[C@H](OC(=O)Cc5ccccc5)[C@@H]4[C@H]1OC(=O)Cc1ccccc1)C(=O)[C@@H]3C)C2(C)C,28.5 µM,55 µM,4%,1.6,–
C=C1CC[C@H]2[C@@H](/C=C(\C)C(=O)[C@@]3(O)C[C@H](C)[C@H](O)[C@@H]3[C@H]1OC(=O)/C=C/c1ccccc1)C2(C)C,8.24 µM,58.8 µM,9.1%,2.7,–
C=C1CC[C@H]2[C@@H]([C@@H]3O[C@]4(C[C@H](C)[C@H](OC(=O)CCc5ccccc5)[C@@H]4[C@H]1OC(=O)CCc1ccccc1)C(=O)[C@@H]3C)C2(C)C,14.2 µM,40.1 µM,8.3%,1.6,–
C=C1CC[C@H]2[C@@H](/C=C(\C)C(=O)[C@@]3(O)C[C@H](C)[C@H](O)[C@@H]3[C@H]1OC(=O)CCc1ccccc1)C2(C)C,11 µM,23.4 µM,11.6%,3.5,–
C=C1CC[C@H]2[C@@H](/C=C(\C)C(=O)[C@@]3(O)C[C@H](C)[C@H](O)[C@@H]3[C@H]1OC(=O)CC)C2(C)C,32.1 µM,53.5 µM,11.3%,2.3,–
C=C1CC[C@H]2[C@@H](/C=C(\C)C(=O)[C@@]3(O)C[C@H](C)[C@H](O)[C@@H]3[C@H]1OC(=O)Cc1ccccc1)C2(C)C,14.8 µM,42.9 µM,9.6%,7.4,–

Structure (SMILES),IC50 (MCF7),IC50 [1],Activity [2],Ratio EC50 (NCI/ADR-RES),EC50 [3]
C=C1CC[C@H]2[C@@H](/C=C(\C)C(=O)[C@@]3(O)C[C@H](C)[C@H](O)[C@@H]3[C@H]1OC(=O)CCCC)C2(C)C,13.1 µM,57.9 µM,0.1%,0.8,–
C=C1CC[C@H]2[C@@H]([C@@H]3O[C@]4(C[C@H](C)[C@H](OC(=O)CCC)[C@@H]4[C@H]1OC(=O)CCC)C(=O)[C@H]3C)C2(C)C,19.1 µM,> 100 µM,7.7%,3,–
C=C1CC[C@H]2[C@@H](/C=C(\C)C(=O)[C@@]3(O)C[C@H](C)[C@H](O)[C@@H]3[C@H]1OC(=O)c1ccccc1)C2(C)C,11.6 µM,55.3 µM,7.5%,1.5,–
C=C1CC[C@H]2[C@@H](/C=C(\C)C(=O)[C@@]3(O)C[C@H](C)[C@H](O)[C@@H]3[C@H]1OC(C)=O)C2(C)C,26.6 µM,80.7 µM,7.1%,1.9,–
C=C1CC[C@H]2[C@@H]([C@@H]3O[C@]4(C[C@H](C)[C@H](OC(=O)/C=C/c5ccccc5)[C@@H]4[C@H]1OC(=O)/C=C/c1ccccc1)C(=O)[C@H]3C)C2(C)C,64.2 µM,> 100 µM,2.1%,3.6,9.68 µM
C=C1CC[C@H]2[C@@H](/C=C(\C)C(=O)[C@@]3(O)C[C@H](C)[C@H](OC(=O)CC)[C@@H]3[C@H]1OC(=O)Cc1ccccc1)C2(C)C,9.57 µM,76 µM,9.3%,8.1,–
C=C1CC[C@H]2[C@@H]([C@@H]3O[C@]4(C[C@H](C)[C@H](OC(=O)c5ccccc5)[C@@H]4[C@H]1OC(=O)c1ccccc1)C(=O)[C@@H]3C)C2(C)C,25.2 µM,> 100 µM,6.8%,3.2,–
C=C1CC[C@H]2[C@@H]([C@@H]3O[C@]4(C[C@H](C)[C@H](OC(=O)CCc5ccccc5)[C@@H]4[C@H]1OC(=O)CCc1ccccc1)C(=O)[C@H]3C)C2(C)C,46.8 µM,> 100 µM,6.9%,1.2,–
C=C1CC[C@H]2[C@@H](/C=C(\C)C(=O)[C@@]3(O)C[C@H](C)[C@H](O)[C@@H]3[C@H]1OC(=O)CCCCC)C2(C)C,18.1 µM,46.1 µM,9.1%,3,11.45 µM
C=C1CC[C@H]2[C@@H](/C=C(\C)C(=O)[C@@]3(O)C[C@H](C)[C@H](OC(=O)CC)[C@@H]3[C@H]1OC(=O)CC)C2(C)C,18.6 µM,45 µM,4.6%,2.8,–
C=C1CC[C@H]2[C@@H](/C=C(\C)C(=O)[C@@]3(O)C[C@H](C)[C@H](OC(=O)/C=C/c4ccccc4)[C@@H]3[C@H]1OC(=O)c1ccccc1)C2(C)C,14.2 µM,42.1 µM,12.1%,9.8,–
C=C1CC[C@H]2[C@@H](/C=C(\C)C(=O)[C@@]3(O)C[C@H](C)[C@H](O)[C@@H]3[C@H]1O)C2(C)C,34 µM,59.6 µM,7.3%,3,–
C=C1CC[C@H]2[C@@H](/C=C(\C)C(=O)[C@@]3(O)C[C@H](C)[C@H](OC(=O)CC)[C@@H]3[C@H]1OC(=O)c1ccccc1)C2(C)C,8.47 µM,63.3 µM,12.1%,8.2,4.22 µM
C=C1CC[C@H]2[C@@H](/C=C(\C)C(=O)[C@@]3(O)C[C@H](C)[C@H](O)[C@@H]3[C@H]1OC(=O)C(C)C)C2(C)C,17 µM,66.3 µM,10.1%,3.2,–
C=C1CC[C@H]2[C@@H](/C=C(\C)C(=O)[C@@]3(O)C[C@H](C)[C@H](OC(C)=O)[C@@H]3[C@H]1OC(C)=O)C2(C)C,21.6 µM,41 µM,4.7%,4.1,–
C=C1CC[C@H]2[C@@H]([C@@H]3O[C@]4(C[C@H](C)[C@H](OC(=O)Cc5cccc6ccccc56)[C@@H]4[C@H]1OC(=O)Cc1cccc4ccccc14)C(=O)[C@H]3C)C2(C)C,84.9 µM,> 100 µM,10.4%,1.4,–
